Source: ChEMBL document CHEMBL4373708 (J Med Chem, 2019)
The source made the active and inactive calls. The rule behind the calls is not given here.

What was measured:
[1] = target: T1, Solute carrier family 26 member 9 (Homo sapiens) (UniProt Q7LBE3); test: Inhibition of human slc26a9 expressed in FRT cells co-expressing EYFP-H148Q/I152L/F46L assessed as reduction in protein-mediated chloride/iodide exchange at 10 uM preincubated for 10 mins followed by NaI-substituted PBS addition and measured by YFP-based fluorescence assay; assay type: cell-based
T1 sequence (whole entry): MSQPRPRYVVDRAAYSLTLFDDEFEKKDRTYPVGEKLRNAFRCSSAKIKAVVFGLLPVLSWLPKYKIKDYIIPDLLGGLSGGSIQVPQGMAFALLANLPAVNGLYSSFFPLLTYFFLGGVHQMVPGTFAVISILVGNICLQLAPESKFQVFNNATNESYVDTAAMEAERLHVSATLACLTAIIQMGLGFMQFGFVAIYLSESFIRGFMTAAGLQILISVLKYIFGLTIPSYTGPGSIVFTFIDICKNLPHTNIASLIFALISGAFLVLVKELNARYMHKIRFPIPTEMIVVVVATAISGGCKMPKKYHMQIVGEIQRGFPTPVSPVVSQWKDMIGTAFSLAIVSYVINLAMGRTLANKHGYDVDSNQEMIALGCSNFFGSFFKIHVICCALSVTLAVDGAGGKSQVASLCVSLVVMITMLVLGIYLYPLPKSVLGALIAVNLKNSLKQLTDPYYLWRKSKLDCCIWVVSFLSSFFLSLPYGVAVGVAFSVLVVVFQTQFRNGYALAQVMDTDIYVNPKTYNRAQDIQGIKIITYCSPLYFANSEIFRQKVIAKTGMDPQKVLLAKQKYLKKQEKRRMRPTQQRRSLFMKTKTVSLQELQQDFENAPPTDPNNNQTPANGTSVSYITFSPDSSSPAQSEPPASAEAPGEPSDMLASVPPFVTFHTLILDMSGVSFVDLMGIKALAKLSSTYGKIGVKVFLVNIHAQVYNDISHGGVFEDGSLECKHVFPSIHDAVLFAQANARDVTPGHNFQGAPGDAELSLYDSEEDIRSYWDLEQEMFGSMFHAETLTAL
Method in brief: (§1)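 FRT cells expressing the given slc26 transporter plus EYFP-H148Q/I152L/F46L were preincubated 10 min with 0 or 10 µM compound in PBS. Iodide-substituted PBS was then added (140 mM NaCl replaced by NaI). The rate of YFP fluorescence quenching gave chloride/iodide exchange.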

Chloride anion exchanger = target: T2, Chloride anion exchanger (Mus musculus, UniProt Q9WVC8)
T2 sequence (Q9WVC8 whole entry): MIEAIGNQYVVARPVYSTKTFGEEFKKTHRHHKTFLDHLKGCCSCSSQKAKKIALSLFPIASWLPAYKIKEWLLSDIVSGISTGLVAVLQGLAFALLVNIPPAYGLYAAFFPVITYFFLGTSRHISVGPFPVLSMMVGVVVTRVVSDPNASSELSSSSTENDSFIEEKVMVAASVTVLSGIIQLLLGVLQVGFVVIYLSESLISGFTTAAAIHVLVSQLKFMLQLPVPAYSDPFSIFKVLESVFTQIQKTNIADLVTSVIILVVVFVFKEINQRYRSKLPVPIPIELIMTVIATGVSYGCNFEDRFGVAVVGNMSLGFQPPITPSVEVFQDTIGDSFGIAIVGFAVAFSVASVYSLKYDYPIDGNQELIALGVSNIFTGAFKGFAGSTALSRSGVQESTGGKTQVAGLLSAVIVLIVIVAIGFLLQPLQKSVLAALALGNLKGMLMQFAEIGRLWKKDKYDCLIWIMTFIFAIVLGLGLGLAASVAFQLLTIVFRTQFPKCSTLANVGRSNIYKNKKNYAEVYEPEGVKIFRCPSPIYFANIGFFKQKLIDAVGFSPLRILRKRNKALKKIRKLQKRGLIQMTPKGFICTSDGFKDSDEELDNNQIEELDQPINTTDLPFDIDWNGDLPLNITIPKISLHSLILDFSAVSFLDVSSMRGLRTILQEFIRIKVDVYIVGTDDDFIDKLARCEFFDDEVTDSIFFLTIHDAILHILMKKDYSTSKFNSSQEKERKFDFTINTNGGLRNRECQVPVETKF

[2] = target: T3, Solute carrier family 26 member 6 (Mus musculus) (UniProt Q8CIW6); test: Inhibition of mouse slc26a6 expressed in FRT cells co-expressing EYFP-H148Q/I152L/F46L assessed as reduction in protein-mediated chloride/iodide exchange at 10 uM preincubated for 10 mins followed by NaI-substituted PBS addition and measured by YFP-based fluorescence assay; assay type: cell-based; method in brief: as §1
T3 sequence (whole entry): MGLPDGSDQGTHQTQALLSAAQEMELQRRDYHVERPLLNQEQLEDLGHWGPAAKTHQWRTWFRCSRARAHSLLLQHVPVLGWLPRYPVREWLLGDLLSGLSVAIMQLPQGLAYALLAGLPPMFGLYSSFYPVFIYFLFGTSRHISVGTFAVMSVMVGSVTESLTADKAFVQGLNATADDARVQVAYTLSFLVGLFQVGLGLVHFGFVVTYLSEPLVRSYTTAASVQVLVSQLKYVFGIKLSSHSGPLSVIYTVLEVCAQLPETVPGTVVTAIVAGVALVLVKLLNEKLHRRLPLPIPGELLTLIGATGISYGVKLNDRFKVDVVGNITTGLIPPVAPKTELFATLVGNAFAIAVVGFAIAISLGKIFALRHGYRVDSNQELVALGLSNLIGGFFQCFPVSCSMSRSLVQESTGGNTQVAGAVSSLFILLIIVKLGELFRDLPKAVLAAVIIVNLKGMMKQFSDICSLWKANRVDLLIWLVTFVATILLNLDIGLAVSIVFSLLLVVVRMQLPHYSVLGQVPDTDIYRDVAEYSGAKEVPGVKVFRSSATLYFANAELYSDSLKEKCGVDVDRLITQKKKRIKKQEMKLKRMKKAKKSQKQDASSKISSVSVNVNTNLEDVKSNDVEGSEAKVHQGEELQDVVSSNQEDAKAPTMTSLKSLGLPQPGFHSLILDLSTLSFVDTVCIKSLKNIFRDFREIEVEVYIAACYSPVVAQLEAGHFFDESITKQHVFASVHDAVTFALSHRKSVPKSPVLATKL

| SMILES | inhibition [1] | IC50 (Chloride anion exchanger) [µM] | inhibition [2] |
| --- | --- | --- | --- |
| Cc1c(CC(=O)O)c(=O)oc2c(C)c(OCc3cccc(I)c3)ccc12 | inactive | 0.035 | inactive |
| Cc1c(CC(=O)O)c(=O)oc2c(C)c(OCc3cccc(C(F)(F)F)c3)ccc12 | inactive | 0.023 | inactive |
